# Screening results: PubChem, several laboratories
# Hep lipid drop: modulators of hepatic lipid droplet formation; AML12 mouse hepatocytes, oleate lipid droplets, BODIPY imaging; inhibition, % at 6.5 µM; 240,000 tested, 0.4% active;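 active = lipid droplet intensity inhibited by at least 50%, with more than 500 cells counted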
#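 Technique: fluorescence imaging, 20x objective, two fields per well / Assay system: AML12 hepatocytes (mouse) / Measure: % inhibition of lipid droplet signal / Doses: 6.5 µM single-point dosing / Incubation: overnight exposure / Reagent: 100 µM oleic acid challenge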
# CHT PAM: allosteric activators of human choline transporter CHT. AID 488977. B-score at 10 µM. CHT-expressing cells, membrane potential dye, choline EC20; stronger effect = higher value; LV-AA mutant CHT in HEK293 cells. 310,000 tested, 0.49% active. Q9GZV3;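 active = initial fluorescence not abnormally high and integrated response B-score, plate-corrected, over 3 SD above library mean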
# Target sequence (Q9GZV3 whole entry, looked up): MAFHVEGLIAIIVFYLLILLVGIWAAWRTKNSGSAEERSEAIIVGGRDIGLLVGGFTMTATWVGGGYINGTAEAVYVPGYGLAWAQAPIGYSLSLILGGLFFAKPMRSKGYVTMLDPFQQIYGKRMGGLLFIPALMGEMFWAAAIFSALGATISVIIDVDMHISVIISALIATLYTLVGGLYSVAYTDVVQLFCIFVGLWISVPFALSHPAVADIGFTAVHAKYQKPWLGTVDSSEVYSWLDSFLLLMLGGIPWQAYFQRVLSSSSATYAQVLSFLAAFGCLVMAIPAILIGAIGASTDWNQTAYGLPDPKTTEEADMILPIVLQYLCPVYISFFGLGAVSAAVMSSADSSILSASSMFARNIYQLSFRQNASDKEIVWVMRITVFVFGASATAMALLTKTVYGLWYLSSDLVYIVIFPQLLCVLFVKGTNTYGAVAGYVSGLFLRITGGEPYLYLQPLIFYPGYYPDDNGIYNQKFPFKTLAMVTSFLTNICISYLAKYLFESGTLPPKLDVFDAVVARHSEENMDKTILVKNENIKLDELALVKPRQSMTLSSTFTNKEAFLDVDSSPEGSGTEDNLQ
# HSF1 activator: increases HSF-1 driven luciferase reporter signal; NIH3T3-HGL HSF-1 luciferase reporter, MG132, 8 h; 100% = twice DMSO control signal; 300,000 tested, 1.7% active; AID 504408; activation, % at 9 µM;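 active = mean replicate activation of at least 50% with a set share of replicates each reaching 50%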;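 also: 0% = median of the neutral control wells and 100% = twice that signal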
# CHT block: human CHT choline transport inhibition; B-score at 10 µM; CHT-expressing cells, membrane potential dye, choline response; stronger effect = lower value; 310,000 tested, 0.86% active;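 active = B-score over 3 SD under the library average, and starting fluorescence ratio not unusually high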;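 also: choline stimulus applied at its EC90 after an EC20 pre-addition; B-score computed on integrated fluorescence ratio after choline addition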
# HSF1 inhib: HSF1 inhibition. activity change, negative = inhibition, % at 7.5 µM (by protocol). 300,000 tested, 0.77% active. AID 2098. NIH3T3-HGL HSE-luciferase, MG132-induced, luminescence 8 h; stronger effect = lower value;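 active = more than half of replicate wells show activity change below -50%, luminescence cut by over half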;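 also: luciferase reports HSF-1 transcriptional activity via heat shock element; 0% = median of DMSO wells and -100% = zero luminescence signal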
# PHOSPHO1 inh: PHOSPHO1 (human) inhibition. AID 1565. recombinant PHOSPHO1, absorbance phosphatase assay. Q8TCT1. 290,000 tested, 1.1% active. inhibition, % at 13.3 µM; in the data active = inhibition above about 60%
# CHT inh conf: human CHT inhibition, confirmatory screen. shares compounds with CHT block. CHT-expressing cells, choline membrane potential dye; LV-to-AA substituted CHT, HEK293 cells. CHT activity remaining % of control (stronger effect = lower value), % at 10 µM. 2,400 tested, 70% active. AID 493221;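 active = choline transporter activity left, mean of duplicates at 10 µM, below buffer-only control mean minus 3 SD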;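 also: depolarization triggered by choline at its EC90 following an EC20 pre-addition; 0% = hemicholinium-3 full block and 100% = buffer-only control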
# HEK293 MPD ctr: activity in parental HEK293 cells lacking CHT. shares compounds with CHT block. 2,400 tested, 4% active. membrane potential ratio readout (active if shifted either direction beyond buffer ±3SD; no single direction) at 10 µM. AID 493222. membrane potential dye, choline response; active = decrease or increase beyond buffer ±3SD;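 also: parental cells lack the transporter so any hit is non-specific; ratio is peak minus trough fluorescence over baseline after EC90 choline challenge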
# * = called active by the depositor; i = inactive; / = no result given. In the library only some 4.9% were active in any assay of this set; here they are far more common.
SMILES,Hep lipid drop,CHT PAM,HSF1 activator,CHT block,HSF1 inhib,PHOSPHO1 inh,CHT inh conf,HEK293 MPD ctr
Cc1ccc2ncc(S(=O)(=O)c3ccccc3)c(N3CCCCC3C)c2c1 (configuration not stated),-18,i,0,-6.2*,0,36,i,i
COc1ccccc1-c1cc(C(F)(F)F)nc(S(=O)(=O)CCCC(=O)Nc2cc(C)on2)n1,/,i,19,i,16,4,/,/
COc1ccc(CN(C(=O)c2ccco2)c2ccccc2)cc1,-12,i,20,-5*,6,5,i,i
C#CCNC(=O)C1=C[C@@H](C2CCCCC2)C[C@@H](OCCCCO)O1,6,i,0,i,9,-3,/,/
O=C(OCc1nc2ccsc2c(=O)[nH]1)c1cc(Br)c(Br)s1,/,i,-4,-7.7*,0,/,64%*,i
O=C(Nc1ccccc1N1CCCCC1)c1ccc(Cl)c([N+](=O)[O-])c1,-6,i,-1,i,2,8,/,/
CC(=O)Nc1ccc(C(=O)N(C)C(C(=O)Nc2ccc(C)cc2)c2ccccn2)cc1 (configuration not stated),1,i,10,i,11,7,/,/
CCc1ccccc1NC(=O)CSc1nc2n[nH]c(C)c2c(=N)n1-c1ccc(OC)cc1,-16,/,/,/,/,2,/,/
COc1ccc(S(=O)(=O)N2CCC(C(=O)NCCc3ccccc3)CC2)cc1OC,-5,i,15,i,1,-20,/,/
S=c1[nH]c2ccc(Cl)cc2[nH]1,-5,i,-9,i,-15,-3,/,/
COc1ccc(NC(=O)N2CCC(n3cnc4ccccc43)CC2)cc1,11,i,-1,-5.8*,-13,52,37%*,i
O=C(Nc1ccc(N2CCN(C(=O)c3ccc(Cl)cc3)CC2)cc1)c1ccc([N+](=O)[O-])o1,-5,/,-6,/,6,13,/,/
N#CC1=C(SCc2ccccc2)NC(=O)CC1c1cccc(O)c1 (configuration not stated),/,i,25,i,17,-13,/,/
CCOc1ccccc1CN1CCNC(=O)C1CC(=O)N(C)CCc1ccccn1 (configuration not stated),2,i,5,i,2,7,/,/
COC(=O)NNC(=S)NCc1ccc(C)cc1,15,i,25,-6.7*,6,-11,i,i
O=C1C(Cc2ccccc2)Nc2ncnc(N3CCOCC3)c2N1Cc1ccc(Br)cc1 (configuration not stated),/,i,14,i,4,/,/,/
CCCCNC(=O)/C(C#N)=C/c1ccc(F)cc1F,-14,i,3,i,-8,32,/,/
Cc1ccc(C(=O)Nc2ccc(S(=O)(=O)NC3=NCCCCC3)cc2)c(C)c1,/,i,3,-5.9*,-1,/,19%*,i
CCN1CCCC1CNC(=O)c1ccc2c(c1)N(Cc1ccccc1F)C(=O)c1ccccc1S2(=O)=O (configuration not stated),-5,i,-4,-5.3*,5,50,54%*,i
COc1ccc(C(=O)C2CCCN(C(=O)c3noc4c3CCCC4)C2)cc1F (configuration not stated),9,i,-11,i,-2,37,47%*,i
O=C(/C=C/c1cccc(O)c1)c1cccnc1,1,i,20,i,-3,-13,/,/
Cc1ccc2nsnc2c1S(=O)(=O)N1CCN(CCc2ccccc2)CC1,-1,i,18,-11*,1,-25,41%*,i
O=C(NCCN1CCCC1)c1ccc2c(c1)N(Cc1cccc(Cl)c1)C(=O)c1ccccc1S2(=O)=O,-28,i,20,-9.5*,9,33,34%*,i
CCCCCCCCN1[C@@H](CC(=O)OCC)c2cc(C(F)(F)F)ccc2S1(=O)=O,/,i,3,i,0,/,/,/
CS(=O)(=O)c1ncc(Cl)c(C(=O)Nc2ccc(N3CCOCC3)cc2)n1,-20,i,100*,-6.9*,46,-14,56%*,i
SMILES,Hep lipid drop,CHT PAM,HSF1 activator,CHT block,HSF1 inhib,PHOSPHO1 inh,CHT inh conf,HEK293 MPD ctr
Cc1cc(NS(=O)(=O)c2ccc(NC(=O)COc3c(C)cc(Br)cc3C)cc2)no1,12,i,1,-6*,-4,6,34%*,i
Cc1[nH]n(-c2ccccc2)c(=O)c1N=Nc1c(Cl)cccc1Cl,1,i,5,i,-8,-2,/,/
COc1ccc(OCC(O)Cn2c(=N)n(Cc3ccccc3)c3ccccc32)cc1 (configuration not stated),-80,i,-15,-5.3*,1,7,31%*,i
Cc1cccc(Nc2ncnc3onc(-c4cccc(Cl)c4)c23)c1,-4,i,-6,i,-3,4,/,/
Cc1ccc(C(=O)c2ccc(C(F)(F)F)cc2)cc1,4,i,-4,i,-6,9,/,/
CC(C)C(NC(=O)c1ccccc1Cl)C(=O)OCc1nc2scc(-c3ccccc3Cl)c2c(=O)[nH]1 (configuration not stated),-3,i,2,-5.1*,-9,7,i,i
O=C(Cc1ccc(Cl)cc1)Nc1ccc(S(=O)(=O)Nc2cnc3ccccc3n2)cc1,-3,i,21,i,1,17,/,/
Cn1c(=O)oc2cc(S(=O)(=O)NC(Cc3ccccc3)C(=O)N3CCCCC3)ccc21 (configuration not stated),/,i,/,i,/,22,/,/
O=C(Cc1ccc(-n2c(=O)c3ccccc3n(Cc3ccccc3F)c2=O)cc1)NCC1CCCO1 (configuration not stated),0,i,30,-7.8*,-1,-4,41%*,i
Cc1ccc(NC(=O)c2ccccc2)cc1,/,i,25,i,23,-4,/,/
CCOCCCn1c(SCC(=O)Nc2cccc(S(=O)(=O)NC3=NCCCCC3)c2)nc2ccccc2c1=O,12,i,-7,-6.4*,1,12,i,i
COc1ccc2ncc(S(=O)(=O)c3ccccc3)c(N3CCC4(CC3)OCCO4)c2c1,-18,i,-8,-5.9*,-1,-1,52%*,i
Oc1ccc(/C=N/n2c(-c3ccccc3)n[nH]c2=S)cc1Br,-8,i,-12,-6*,-3,-42,54%*,i
O=C(NCc1ccncc1)c1cc(F)c(F)cc1Cl,-9,i,-4,i,-7,48,/,/
